Test results published in publication PMC3941710 (Journal of medicinal chemistry, 2009).

Columns and labels:
Stability in PBS = format: physicochemical; conditions: PBS/CH3CN 10:1, pH 7.1, ambient temperature, up to 24 h
[1] = target: T1, human sex hormone binding globulin (SHBG) (Homo sapiens, UniProt P04278); test: Binding to purified human SHBG; conditions: size-exclusion HPLC / ITLC
T1 sequence (P04278 30-402): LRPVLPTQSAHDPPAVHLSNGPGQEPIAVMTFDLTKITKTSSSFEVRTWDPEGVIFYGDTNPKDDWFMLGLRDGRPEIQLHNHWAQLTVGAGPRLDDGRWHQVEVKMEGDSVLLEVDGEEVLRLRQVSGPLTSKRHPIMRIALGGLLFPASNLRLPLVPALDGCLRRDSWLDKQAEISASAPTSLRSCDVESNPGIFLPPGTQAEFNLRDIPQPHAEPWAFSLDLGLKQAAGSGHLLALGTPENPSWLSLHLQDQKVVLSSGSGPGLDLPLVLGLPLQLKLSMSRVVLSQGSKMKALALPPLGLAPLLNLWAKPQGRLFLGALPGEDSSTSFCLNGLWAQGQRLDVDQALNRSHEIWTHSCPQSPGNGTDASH

[2] = test system: LNCaP human prostate cancer cells; test: Uptake and subcellular distribution in LNCaP cells; format: cell-based; conditions: proliferating LNCaP monolayer, 24 h exposure
[3] = test system: intraperitoneal NIH:OVCAR-3 xenografts; test: Biodistribution and imaging of 8 in athymic mice with ip NIH:OVCAR-3 xenografts; format: in vivo, mouse
MCF-7 cells = test: Uptake of 8 in MCF7 cells with or without DHT at 4 °C; format: cell-based, human; conditions: 0.1 μCi/mL 8, 0.1 μM DHT, 16 h
How it was run: (§1)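 Cells with very low or no AR expression. Non-radioactive DHT competitor was added before the radioiodinated test compound to block AR binding. Cells were grown with the test compound at 4 °C for 16 h and cellular retention was compared with DHT-free cells.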

[4] = Binding and stability in rabbit serum
[5] = Binding and stability in mouse serum
[6] = test system: intraperitoneal NIH:OVCAR-3 xenografts; test: Therapy with 8 in OVCAR-3-bearing athymic mice; format: in vivo, mouse
[7] = Binding and stability in human serum
PC-3 cells = test: Uptake of 8 in PC-3 cells with or without DHT at 4 °C; format: cell-based, human; conditions: 0.1 μCi/mL 8, 0.1 μM DHT, 16 h
How it was run: as §1

[8] = test system: LNCaP human prostate cancer cells; test: Cell survival of LNCaP cells; format: cell-based; conditions: 48 h, extracellular concentration 8 μCi/mL
How it was run: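 LNCaP cells plated at 2000 cells/well, allowed to attach for 24 h, then given fresh charcoal–dextran-stripped medium containing radioactive test compound. Survival read by CellTiter-Fluor viability assay or CellTiter 96 AQueous One Solution proliferation assay.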

[9] = Biodistribution of fractionated ip doses of 13 in healthy mice; format: in vivo, mouse; conditions: control (healthy) mice
[10] = test system: intraperitoneal NIH:OVCAR-3 xenografts; format: in vivo, mouse
[11] = test system: intraperitoneal NIH:OVCAR-3 xenografts; test: Fractionated therapy and biodistribution of 13 in OVCAR-3-bearing mice; format: in vivo, mouse
[12] = cell pellet, six fractionated ip treatments
[13] = 13 (0.25 mCi) + SHBG therapy group, or SHBG only

## C[C@]12CCC(=O)C[C@@H]1CC[C@@H]1[C@@H]2CC[C@]2(C)[C@@H](OC(=O)CCC(=O)O[C@H]3C[C@H](n4cc([125I])c(=O)[nH]c4=O)O[C@@H]3CO)CC[C@@H]12 [compound 8, 5-[^125I]Iodo-3′-O-(17β-succinyl-5α-androstan-3-one)-2′-deoxyuridine]
Stability in PBS
  stability in PBS: stable in PBS
[1]
  binding to pure SHBG isolated from human serum: bind to pure SHBG isolated from human serum
[2]
  Bmax (single cell-binding isotherm): 1.4 × 10^−6 pmol/cell
[3]; 24 h and later after ip administration
  peritoneal lavage radioactivity associated with OVCAR-3 cells: > 95%
[3]; 72 h after ip administration
  uptake in uterus: up to 1 % ID/g
[3]; 72 h after ip administration of 45 μCi 8
  whole body radioactivity associated with the intraperitoneal tumor (ROI): 8.3% ± 2.1%
[3]; 72 h after ip injection of 45 μCi 8
  fraction of lavage radioactivity associated with cancer cells: > 97%
MCF-7 cells
  effect of DHT competitor on cellular retention: In neither PC-3 nor MCF-7 cells was the cellular retention of 8 influenced by the presence of competitor
[4]
  binding to SHBG in rabbit serum: bind to SHBG in rabbit and human serum
[4]; rabbit serum, after 60 min of incubation
  intact compound remaining: > 84%
[5]
  binding to mouse serum: does not bind to mouse serum
[5]; mouse serum, no SHBG
  time in which mouse serum degrades 8 to 1: < 10 min
[6]; 12 days after the last of six therapeutic doses, decay corrected
  radioactivity retained in tumors: ~ 0.5 % ID/g
[6]; [12]
  range of weight: 0.012 to 0.781 g
[6]; six fractionated ip treatments
  average cell pellet weight (g) (SEM): 0.380(0.111) g
[6]; tumors 12 days after the last of six doses
  ^125I bound to DNA as share of total cell-associated radioactivity: 86.8% ± 7.4%
[7]
  binding to SHBG in human serum: bind to SHBG in rabbit and human serum
[7]; human serum, after 60 min of incubation
  intact compound remaining: > 91%
PC-3 cells
  effect of DHT competitor on cellular retention: In neither PC-3 nor MCF-7 cells was the cellular retention of 8 influenced by the presence of competitor

## CCOC(=O)CCC(=O)O[C@H]1C[C@H](n2cc([125I])c(=O)[nH]c2=O)O[C@@H]1CO [compound 17, 5-[^125I]Iodo-3′-O-succinyl-2′-deoxyuridine Ethyl Ester]
[1]
  binding to pure SHBG isolated from human serum: Neither the control reagent 17 nor compound 20, which is the metabolite of 13, binds to SHBG or to any component of analyzed sera

## O=c1[nH]c(=O)n([C@H]2C[C@H](O)[C@@H](COP(=O)(O)O)O2)cc1[125I] [compound 20, 5-[^125I]Iodo-2′-deoxyuridine-5′-monophosphate]
[1]
  binding to pure SHBG isolated from human serum: Neither the control reagent 17 nor compound 20, which is the metabolite of 13, binds to SHBG or to any component of analyzed sera
[5]; mouse serum, after 60 min of incubation
  intact compound remaining: does not survive incubation in mouse serum

## C[C@]12CCC(=O)C[C@@H]1CC[C@@H]1[C@@H]2CC[C@]2(C)[C@@H](OC(=O)CCC(=O)O[C@H]3C[C@H](n4cc([125I])c(=O)[nH]c4=O)O[C@@H]3COP(=O)(O)O)CC[C@@H]12 [compound 13, 5-[^125I]Iodo-3′-O-(17β-succinyl-5α-androstan-3-one)-2′-deoxyuridin-5′-yl Monophosphate]
Stability in PBS
  stability in PBS: stable in PBS
[8]
  cells dead: Ninety percent
[1]
  binding to pure SHBG isolated from human serum: bind to pure SHBG isolated from human serum
[4]
  binding to SHBG in rabbit serum: bind to SHBG in rabbit and human serum
[5]
  binding to mouse serum: appears to bind to some unidentified component of mouse serum
[9]; blood
  percent injected dose per gram of tissue, blood: 0.001(0.0001) percent injected dose per gram of tissue
[9]; heart
  percent injected dose per gram of tissue, heart: 0.002(0.0003) percent injected dose per gram of tissue
[9]; kidney
  percent injected dose per gram of tissue, kidney: 0.005(0.0005) percent injected dose per gram of tissue
[9]; large intestine
  percent injected dose per gram of tissue, large intestine: 0.005(0.0009) percent injected dose per gram of tissue
[9]; liver
  percent injected dose per gram of tissue, liver: 0.006(0.0005) percent injected dose per gram of tissue
[9]; lung
  percent injected dose per gram of tissue, lung: 0.004(0.0007) percent injected dose per gram of tissue
[9]; small intestine
  percent injected dose per gram of tissue, small intestine: 0.006(0.0016) percent injected dose per gram of tissue
[9]; spleen
  percent injected dose per gram of tissue, spleen: 0.025(0.0025) percent injected dose per gram of tissue
[9]; stomach
  percent injected dose per gram of tissue, stomach: 0.007(0.0002) percent injected dose per gram of tissue
[9]; uterus
  percent injected dose per gram of tissue, uterus: 0.015(0.0011) percent injected dose per gram of tissue
[7]
  binding to SHBG in human serum: bind to SHBG in rabbit and human serum
[10]; 0.25 mCi dose
  adverse effects from hematologic data: no overt adverse effects
[10]; necropsy after bolus dose of 13
  fold lower radioactivity in blood than in cancer cells: > 2.5 ×
[11]; OVCAR-3 mice, blood
  percent injected dose per gram of tissue, blood: 0.003(0.0010) percent injected dose per gram of tissue
[11]; OVCAR-3 mice, heart
  percent injected dose per gram of tissue, heart: 0.003(0.0004) percent injected dose per gram of tissue
[11]; OVCAR-3 mice, kidney
  percent injected dose per gram of tissue, kidney: 0.013(0.0063) percent injected dose per gram of tissue
[11]; OVCAR-3 mice, large intestine
  percent injected dose per gram of tissue, large intestine: 0.008(0.0009) percent injected dose per gram of tissue
[11]; OVCAR-3 mice, liver
  percent injected dose per gram of tissue, liver: 0.017(0.0020) percent injected dose per gram of tissue
[11]; OVCAR-3 mice, lung
  percent injected dose per gram of tissue, lung: 0.008(0.0018) percent injected dose per gram of tissue
[11]; OVCAR-3 mice, small intestine
  percent injected dose per gram of tissue, small intestine: 0.011(0.0014) percent injected dose per gram of tissue
[11]; OVCAR-3 mice, spleen
  percent injected dose per gram of tissue, spleen: 0.043(0.0103) percent injected dose per gram of tissue
[11]; OVCAR-3 mice, stomach
  percent injected dose per gram of tissue, stomach: 0.009(0.0010) percent injected dose per gram of tissue
[11]; OVCAR-3 mice, tumor
  percent injected dose per gram of tissue, tumor: 2.892(0.5317) percent injected dose per gram of tissue
[11]; OVCAR-3 mice, uterus
  percent injected dose per gram of tissue, uterus: 0.027(0.0051) percent injected dose per gram of tissue
[11]; [12]
  median weight: 0.064 g
  range of weight: 0.044 to 0.076 g
[11]; fractionated ip doses
  average retention of ^125I in OVCAR-3 cells: 0.0124 ± 0.0024 cpm/cell
[11]; fractionated ip doses, TCA precipitation
  radioactivity of surviving cancer cells recovered with DNA: Virtually all radioactivity associated with surviving cancer cells was recovered with DNA
[11]; six fractionated ip treatments
  average cell pellet weight (g) (SEM): 0.061(0.006) g

B1: SHBG: Human SHBG (pure, lyophilized), injected ip alone as control or co-injected with 13 (protein, UniProt P04278 30-402, looked up)
Sex hormone-binding globulin: LRPVLPTQSAHDPPAVHLSNGPGQEPIAVMTFDLTKITKTSSSFEVRTWDPEGVIFYGDTNPKDDWFMLGLRDGRPEIQLHNHWAQLTVGAGPRLDDGRWHQVEVKMEGDSVLLEVDGEEVLRLRQVSGPLTSKRHPIMRIALGGLLFPASNLRLPLVPALDGCLRRDSWLDKQAEISASAPTSLRSCDVESNPGIFLPPGTQAEFNLRDIPQPHAEPWAFSLDLGLKQAAGSGHLLALGTPENPSWLSLHLQDQKVVLSSGSGPGLDLPLVLGLPLQLKLSMSRVVLSQGSKMKALALPPLGLAPLLNLWAKPQGRLFLGALPGEDSSTSFCLNGLWAQGQRLDVDQALNRSHEIWTHSCPQSPGNGTDASH
[10]; [13]
  hematocrit (Ht): 51.4 ± 1.6
  hemoglobin (Hb): 11.5 ± 1.3
[10]; 13 + SHBG or SHBG only
  average weight of solid tumors: 1.9 ± 0.8 g
